In ChEMBL document CHEMBL2396529, “Synthesis and anticancer mechanism investigation of dual Hsp27 and tubulin inhibitors” (J Med Chem, 2013):
pIC50: −log10 of the molar value. Active and inactive are the calls of the source. The rule behind the calls is not given here.

Tests used:
[1] = tested on: SK-BR-3; assay: Effect on HSP70 protein level human SKBR3 cells at 5 to 15 nM after 24 hrs by Western blotting analysis; assay type: functional, cell-based
[2] = tested on: SK-BR-3; assay: Effect on EIF4E protein level human SKBR3 cells at 5 to 15 nM after 24 hrs by Western blotting analysis; assay type: functional, cell-based
[3] = tested on: SK-BR-3; assay: Effect on STAT3 protein level human SKBR3 cells at 5 to 15 nM after 24 hrs by Western blotting analysis; assay type: functional, cell-based
[4] = tested on: SK-BR-3; assay: Effect on HER2 protein level human SKBR3 cells at 5 to 15 nM after 24 hrs by Western blotting analysis; assay type: functional, cell-based
[5] = tested on: SK-BR-3; assay: Induction of HSP27 phosphorylation in human SKBR3 cells at 5 to 15 nM after 24 hrs by Western blotting analysis; assay type: functional, cell-based
Outline: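 SKBR-3 cells exposed to 5, 10 and 15 nM for 24 h against DMSO, then lysed, sonicated and spun at 12000g for 10 min. 30 μg protein run on 10% SDS-PAGE and transferred to PVDF. Blocked with 5% milk in PBST, probed with specific primary antibodies and an HRP secondary. pHsp27 bands quantified and normalised to β-actin.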

[6] = target: Heat shock protein beta-1 (Homo sapiens) (UniProt P04792); assay: Inhibition of HSP27 (unknown origin) assessed as increase in DTT-induced insulin B chain aggregation at 10 uM incubated for 5 mins prior to DTT-treatment measured after 30 mins by spectrophotometric analysis relative to control
[7] = species on record: Bos taurus; assay: Inhibition of bovine brain tubulin polymerization after 20 mins by spectrophotometric analysis in presence of GTP
[8] = tested on: SK-BR-3; assay: Induction of apoptosis in human SKBR3 cells assessed as increase in cleaved PARP protein level at 5 to 15 nM after 24 hrs by Western blotting analysis; assay type: functional, cell-based
Outline: (§1)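 SKBR-3 cells treated 24 h with 5, 10 and 15 nM against DMSO. Lysates (60 μg protein) resolved on 10% SDS-PAGE, transferred to PVDF, blocked in 5% milk/PBST and immunoblotted for cleaved caspase 3 and cleaved PARP with an HRP secondary.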

[9] = tested on: SK-BR-3; assay: Induction of apoptosis in human SKBR3 cells assessed as increase in cleaved caspase-3 protein level at 5 to 15 nM after 24 hrs by Western blotting analysis; assay type: functional, cell-based; outline: as §1
[10] = tested on: SK-BR-3; assay: Cell cycle arrest in human SKBR3 cells assessed as accumulation at G2/M phase at 5 nM after 24 hrs by propidium iodide staining-based FACS flow cytometric analysis (reference value: 10.77%); assay type: functional
[11] = tested on: SK-BR-3; assay: Cell cycle arrest in human SKBR3 cells assessed as accumulation at G2/M phase at […] after 24 hrs by propidium iodide staining-based FACS flow cytometric analysis (reference value: 10.77%); assay type: functional
[12] = tested on: SK-BR-3; assay: Cell cycle arrest in human SKBR3 cells assessed as accumulation at G2/M phase at 1 nM after 24 hrs by propidium iodide staining-based FACS flow cytometric analysis (reference value: 10.77%); assay type: functional
[13] = tested on: SK-BR-3; assay: Cell cycle arrest in human SKBR3 cells assessed as accumulation at S phase at 5 nM after 24 hrs by propidium iodide staining-based FACS flow cytometric analysis (reference value: 16.34%); assay type: functional
[14] = tested on: SK-BR-3; assay: Cell cycle arrest in human SKBR3 cells assessed as accumulation at S phase at […] after 24 hrs by propidium iodide staining-based FACS flow cytometric analysis (reference value: 16.34%); assay type: functional
[15] = tested on: SK-BR-3; assay: Cell cycle arrest in human SKBR3 cells assessed as accumulation at S phase at 1 nM after 24 hrs by propidium iodide staining-based FACS flow cytometric analysis (reference value: 16.34%); assay type: functional
[16] = tested on: SK-BR-3; assay: Cell cycle arrest in human SKBR3 cells assessed as accumulation at G1 phase at 5 nM after 24 hrs by propidium iodide staining-based FACS flow cytometric analysis (reference value: 69.63%); assay type: functional
[17] = tested on: SK-BR-3; assay: Cell cycle arrest in human SKBR3 cells assessed as accumulation at G1 phase at […] after 24 hrs by propidium iodide staining-based FACS flow cytometric analysis (reference value: 69.63%); assay type: functional
[18] = tested on: SK-BR-3; assay: Cell cycle arrest in human SKBR3 cells assessed as accumulation at G1 phase at 1 nM after 24 hrs by propidium iodide staining-based FACS flow cytometric analysis (reference value: 69.63%); assay type: functional
[19] = tested on: SK-BR-3; assay: Cell cycle arrest in human SKBR3 cells assessed as accumulation at subG1 phase at 5 nM after 24 hrs by propidium iodide staining-based FACS flow cytometric analysis (reference value: 3.23%); assay type: functional
[20] = tested on: SK-BR-3; assay: Cell cycle arrest in human SKBR3 cells assessed as accumulation at subG1 phase at […] after 24 hrs by propidium iodide staining-based FACS flow cytometric analysis (reference value: 3.23%); assay type: functional
[21] = tested on: SK-BR-3; assay: Cell cycle arrest in human SKBR3 cells assessed as accumulation at subG1 phase at 1 nM after 24 hrs by propidium iodide staining-based FACS flow cytometric analysis (reference value: 3.23%); assay type: functional
[22] = tested on: SK-BR-3; assay: Antiproliferative activity against human SKBR3 cells after 48 hrs by MTT assay; assay type: functional, cell-based; details: SK-BR-3, 48 h
Outline: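 MTT assay on SKBR-3 cells (RPMI 1640, 10% heat-inactivated FBS, 37 °C, 5% CO2), seeded 24 h before dosing, then exposed 48 h to a concentration series in DMSO (final ≤0.1%) with vehicle-matched controls. Afterwards 0.5 mg/mL MTT for 2 h, formazan dissolved in DMSO, A570 read, six replicates. IC50 from nonlinear regression.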

[23] = species on record: Bos taurus; assay: Inhibition of bovine brain tubulin polymerization at 1 uM after 15 mins by spectrophotometric analysis relative to control in presence of GTP
[24] = species on record: Bos taurus; assay: Inhibition of bovine brain tubulin polymerization at 10 nM after 15 mins by spectrophotometric analysis relative to control in presence of GTP
[25] = species on record: Bos taurus; assay: Inhibition of bovine brain tubulin polymerization at 100 nM after 15 mins by spectrophotometric analysis relative to control in presence of GTP
[26] = tested on: SK-BR-3; assay: Effect on total HSP27 protein level human SKBR3 cells at 5 to 15 nM after 24 hrs by Western blotting analysis; assay type: functional, cell-based
[27] = tested on: SK-BR-3; assay: Cell cycle arrest in human SKBR3 cells assessed as accumulation at G2/M phase at 50 nM after 24 hrs by propidium iodide staining-based FACS flow cytometric analysis (reference value: 10.77%); assay type: functional
[28] = tested on: SK-BR-3; assay: Cell cycle arrest in human SKBR3 cells assessed as accumulation at S phase at 50 nM after 24 hrs by propidium iodide staining-based FACS flow cytometric analysis (reference value: 16.34%); assay type: functional
[29] = tested on: SK-BR-3; assay: Cell cycle arrest in human SKBR3 cells assessed as accumulation at G1 phase at 50 nM after 24 hrs by propidium iodide staining-based FACS flow cytometric analysis (reference value: 69.63%); assay type: functional
[30] = tested on: SK-BR-3; assay: Cell cycle arrest in human SKBR3 cells assessed as accumulation at subG1 phase at 50 nM after 24 hrs by propidium iodide staining-based FACS flow cytometric analysis (reference value: 3.23%); assay type: functional

Heat shock protein beta-1 (Homo sapiens), sequence (P04792 whole entry): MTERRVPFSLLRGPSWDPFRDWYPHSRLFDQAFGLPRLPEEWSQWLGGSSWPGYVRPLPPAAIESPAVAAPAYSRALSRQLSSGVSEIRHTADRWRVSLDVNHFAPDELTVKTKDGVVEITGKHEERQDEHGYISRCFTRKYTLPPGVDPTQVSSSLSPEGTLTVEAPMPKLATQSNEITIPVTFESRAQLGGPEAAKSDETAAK

SMILES | Activity [1] | Activity [2] | Activity [3] | Activity [4] | Activity [5] | inhibition [6] [%] | inhibition [7] | Activity [8] | Activity [9] | Activity [10] [%] | Activity [11] [%] | Activity [12] [%] | Activity [13] [%] | Activity [14] [%] | Activity [15] [%] | Activity [16] [%] | Activity [17] [%] | Activity [18] [%] | Activity [19] [%] | Activity [20] [%] | other results
COc1ccc(C(=O)Nc2ccc(N(C)S(C)(=O)=O)c(OCc3cc(OC)ccc3OC)c2)cc1 | inactive | inactive | inactive | inactive | Active | 9 | Dose-dependent effect | Active | Active | 25.47 | 28.57 | 12.78 | 8.83 | 8.92 | 8.71 | 32.02 | 34.91 | 61.21 | 33.54 | 27.43 | Activity [21]: 17.1%; pIC50 [22]: 8.59; inhibition [23]: 66%; inhibition [24]: 5%; inhibition [25]: 19%
COc1ccc(OC)c(COc2cc(NC(=O)c3ccc(I)cc3)ccc2N(C)S(C)(=O)=O)c1 | inactive | inactive | inactive | inactive | Active | 27 | Dose-dependent effect | Active | Active | 13.76 | 8.1 | 9.24 | 9.51 | 9.49 | 8.45 | 51.84 | 60.08 | 66.68 | 24.27 | 22.02 | Activity [26]: inactive; Activity [27]: 24.32%; Activity [28]: 11.39%; Activity [29]: 31.22%; Activity [30]: 32.88%; Activity [21]: 14.73%; pIC50 [22]: 8.92; inhibition [23]: 64%
